Converted amounts (≈) assume the structure as drawn.
Tests used:
[1] = test system: Staphylococcus aureus; test: Concentration (IC50) to inhibit the growth of Staphylococcus aureus.; type: functional, organism-based
Outline: (§1)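 Broth dilution in a defined liquid peptide medium lacking antagonists of small peptide mimetics. Inocula were overnight cultures grown in this medium at 37 °C and diluted to about 4 × 10^6 cfu/mL. Compound was tested as a doubling dilution series, final 0.065–512 μg/mL, incubated overnight at 37 °C. Turbidity was read, and IC50 is the concentration reducing 24-h growth to 50% of control.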

[2] = test system: Bacillus subtilis; test: Concentration (IC50) to inhibit the growth of Bacillus subtilis; type: functional, organism-based; outline: as §1
[3] = test system: Escherichia coli; test: Minimum inhibitory concentration (MIC) to control the growth of Escherichia coli strain PCM 2057; type: functional
Outline: (§2)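 Doubling dilutions of compound were made in a defined liquid peptide medium free of peptide-mimetic antagonists, final 0.065–512 μg/mL. The inoculum was an overnight 37 °C culture diluted to about 4 × 10^6 cfu/mL, incubated overnight at 37 °C. Non-turbid samples were subcultured (0.1 mL) onto solid peptide-medium agar and incubated overnight at 37 °C to assign MIC.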

[4] = test system: Bacillus subtilis; test: Minimum inhibitory concentration (MIC) to control the growth of Bacillus subtilis strain PCM 1949.; type: functional; outline: as §2
[5] = test system: Serratia marcescens; test: Minimum inhibitory concentration (MIC) to control the growth of Serratia marcescens strain PCM 549.; type: functional; outline: as §2
[6] = test system: Klebsiella aerogenes; test: Minimum inhibitory concentration (MIC) to control the growth of Klebsiella aerogenes strain PCM 2063; type: functional; outline: as §2
[7] = test system: Enterococcus faecalis; test: Concentration (IC50) to inhibit the growth of Streptococcus faecalis.; type: functional, organism-based; outline: as §1
[8] = test system: Staphylococcus aureus; test: Minimum inhibitory concentration (MIC) to control the growth of Staphylococcus aureus strain PCM 2054.; type: functional; outline: as §2
[9] = test system: Klebsiella aerogenes; test: Concentration (IC50) to inhibit the growth of Klebsiella aerogenes.; type: functional, organism-based; outline: as §1
[10] = test system: Enterococcus faecalis; test: Minimum inhibitory concentration (MIC) to control the growth of Streptococcus faecalis strain PCM 896; type: functional; outline: as §2
[11] = test system: Escherichia coli; test: Concentration (IC50) to inhibit the growth of Escherichia coli.; type: functional, organism-based; outline: as §1
[12] = test system: Serratia marcescens; test: Concentration (IC50) to inhibit the growth of Serratia marcescens.; type: functional, organism-based; outline: as §1

| MIC [3] [µg/mL] | MIC [4] [µg/mL] | MIC [5] [µg/mL] | MIC [6] [µg/mL] | MIC [8] [µg/mL] | MIC [10] [µg/mL] | Structure (SMILES) | IC50 [1] [µg/mL] | IC50 [2] [µg/mL] | IC50 [7] [µg/mL] | IC50 [9] [µg/mL] | IC50 [11] [µg/mL] | IC50 [12] [µg/mL] |
| --- | --- | --- | --- | --- | --- | --- | --- | --- | --- | --- | --- | --- |
| > 512 | > 512 | > 512 | > 512 | > 512 | > 512 | CC(C)CC(N)C(=O)NC(C1CCCCC1)P(=O)(O)O (stereo unspecified) | > 512 | > 512 | > 512 | > 512 | > 512 | > 512 |
| 128 (≈ 432 µM) | 128 (≈ 432 µM) | > 512 | 128 (≈ 432 µM) | > 512 | > 512 | CC(C)CC(N)C(=O)NC(CCC(=O)O)P(=O)(O)O (stereo unspecified) | 128 (≈ 432 µM) | 14 (≈ 47.3 µM) | 32 (≈ 108 µM) | 22 (≈ 74.3 µM) | 18 (≈ 60.8 µM) | 16 (≈ 54 µM) |
| > 512 | > 512 | > 512 | > 512 | > 512 | > 512 | CC(C)CC(N)C(=O)NC(C(C)(C)C)P(=O)(O)O (stereo unspecified) | > 512 | > 512 | > 512 | > 512 | > 512 | > 512 |
| > 512 | > 512 | > 512 | > 512 | > 512 | > 512 | CC(=O)OCC(NC(=O)C(C)N)P(=O)(O)O (stereo unspecified) | 0.065 (≈ 0.256 µM) | > 512 | 512 (≈ 2010 µM) | 96 (≈ 378 µM) | > 512 | > 512 |
| > 512 | > 512 | > 512 | > 512 | > 512 | > 512 | CC(C)CC(N)C(=O)NC(C12CC3CC(CC(C3)C1)C2)P(=O)(O)O (stereo unspecified) | > 512 | > 512 | > 512 | > 512 | > 512 | > 512 |
| 128 (≈ 484 µM) | > 512 | 512 (≈ 1940 µM) | 256 (≈ 969 µM) | 64 (≈ 242 µM) | > 512 | CC(C)CC(N)C(=O)N1CCCC1P(=O)(O)O (stereo unspecified) | 35 (≈ 132 µM) | > 512 | 42 (≈ 159 µM) | 154 (≈ 583 µM) | 70 (≈ 265 µM) | 83 (≈ 314 µM) |
| > 512 | > 512 | > 512 | > 512 | > 512 | > 512 | CC(=O)OCC(NC(=O)C(N)CC(C)C)P(=O)(O)O (stereo unspecified) | > 512 | 1.4 (≈ 4.73 µM) | 0.065 (≈ 0.219 µM) | > 512 | > 512 | > 512 |
| 64 (≈ 252 µM) | 16 (≈ 62.9 µM) | > 512 | 128 (≈ 504 µM) | 256 (≈ 1010 µM) | > 512 | CC(N)C(=O)NC(CCC(=O)O)P(=O)(O)O (stereo unspecified) | 1.8 (≈ 7.08 µM) | 14 (≈ 55.1 µM) | 32 (≈ 126 µM) | 4.8 (≈ 18.9 µM) | 5.6 (≈ 22 µM) | 0.065 (≈ 0.256 µM) |
| 8 (≈ 33.6 µM) | 16 (≈ 67.2 µM) | 0.5 (≈ 2.1 µM) | > 512 | 32 (≈ 134 µM) | > 512 | CC(C)CC(N)C(=O)NC(C)P(=O)(O)O (stereo unspecified) | 8 (≈ 33.6 µM) | 4 (≈ 16.8 µM) | 2 (≈ 8.4 µM) | 1.6 (≈ 6.72 µM) | 0.09 (≈ 0.378 µM) | 0.1 (≈ 0.42 µM) |
| > 512 | > 512 | > 512 | > 512 | > 512 | > 512 | COc1ccc(CC(NC(=O)C(N)CC(C)C)P(=O)(O)O)cc1OC (stereo unspecified) | > 512 | > 512 | > 512 | > 512 | > 512 | > 512 |
| > 512 | > 512 | > 512 | > 512 | > 512 | > 512 | CC(C)CC(N)C(=O)NC1(P(=O)(O)O)CCCCC1 (stereo unspecified) | 0.065 (≈ 0.222 µM) | 5.6 (≈ 19.2 µM) | > 512 | > 512 | > 512 | > 512 |
| 64 (≈ 254 µM) | 256 (≈ 1010 µM) | > 512 | 256 (≈ 1010 µM) | 256 (≈ 1010 µM) | 8 (≈ 31.7 µM) | CC(C)CC(N)C(=O)NC(C)(C)P(=O)(O)O (stereo unspecified) | 48 (≈ 190 µM) | 45 (≈ 178 µM) | 4.4 (≈ 17.4 µM) | 4.4 (≈ 17.4 µM) | 35 (≈ 139 µM) | 384 (≈ 1520 µM) |
| > 512 | > 512 | > 512 | > 512 | > 512 | > 512 | CC(N)C(=O)NC(C(C)(C)C)P(=O)(O)O (stereo unspecified) | > 512 | > 512 | > 512 | > 512 | > 512 | > 512 |
| > 512 | > 512 | > 512 | > 512 | 512 (≈ 1830 µM) | > 512 | CC(C)CC(N)C(=O)NC(CC(C)C)P(=O)(O)O (stereo unspecified) | 104 (≈ 371 µM) | 32 (≈ 114 µM) | > 512 | > 512 | 307 (≈ 1100 µM) | 64 (≈ 228 µM) |
| > 512 | > 512 | > 512 | > 512 | 256 (≈ 1070 µM) | > 512 | CC(C)CC(NC(=O)C(C)N)P(=O)(O)O (stereo unspecified) | 48 (≈ 201 µM) | 153 (≈ 642 µM) | 90 (≈ 378 µM) | > 512 | > 512 | > 512 |
| > 512 | > 512 | 128 (≈ 438 µM) | > 512 | > 512 | > 512 | CC(C)CC(N)C(=O)NC(C1CCCC1)P(=O)(O)O (stereo unspecified) | 6 (≈ 20.5 µM) | 435 (≈ 1490 µM) | > 512 | > 512 | > 512 | 64 (≈ 219 µM) |

The next lines start with the compound.

| Structure (SMILES) | MIC [3] [µg/mL] | MIC [4] [µg/mL] | MIC [5] [µg/mL] | MIC [6] [µg/mL] | MIC [8] [µg/mL] | MIC [10] [µg/mL] | IC50 [1] [µg/mL] | IC50 [2] [µg/mL] | IC50 [7] [µg/mL] | IC50 [9] [µg/mL] | IC50 [11] [µg/mL] | IC50 [12] [µg/mL] |
| --- | --- | --- | --- | --- | --- | --- | --- | --- | --- | --- | --- | --- |
| CC(N)C(=O)NC(C12CC3CC(CC(C3)C1)C2)P(=O)(O)O (stereo unspecified) | > 512 | > 512 | > 512 | > 512 | > 512 | > 512 | > 512 | > 512 | > 512 | > 512 | > 512 | > 512 |
| CC(N)C(=O)NC(C1CC1)P(=O)(O)O (stereo unspecified) | > 512 | > 512 | > 512 | > 512 | > 512 | > 512 | > 512 | > 512 | > 512 | > 512 | > 512 | > 512 |
| CC(N)C(=O)NC(C(C)C)P(=O)(O)O (stereo unspecified) | > 512 | > 512 | > 512 | > 512 | > 512 | > 512 | 6.8 (≈ 30.3 µM) | > 512 | 0.09 (≈ 0.401 µM) | > 512 | > 512 | > 512 |
| CC(N)C(=O)N1CCCC1P(=O)(O)O (stereo unspecified) | > 512 | > 512 | > 512 | > 512 | > 512 | > 512 | > 512 | > 512 | > 512 | > 512 | > 512 | > 512 |
| COc1ccc(CC(NC(=O)C(C)N)P(=O)(O)O)cc1OC (stereo unspecified) | > 512 | > 512 | > 512 | > 512 | > 512 | > 512 | > 512 | > 512 | > 512 | > 512 | > 512 | > 512 |
| CC(C)CC(N)C(=O)NC(Cc1ccccc1)P(=O)(O)O (stereo unspecified) | > 512 | > 512 | > 512 | > 512 | > 512 | > 512 | 0.6 (≈ 1.91 µM) | 0.065 (≈ 0.207 µM) | > 512 | > 512 | > 512 | > 512 |
| CC(N)C(=O)NC(C1CCCCC1)P(=O)(O)O (stereo unspecified) | > 512 | > 512 | > 512 | > 512 | > 512 | > 512 | 256 (≈ 969 µM) | > 512 | > 512 | > 512 | > 512 | > 512 |
| CC(N)C(=O)NC(C1CCCC1)P(=O)(O)O (stereo unspecified) | > 512 | > 512 | > 512 | > 512 | > 512 | > 512 | 512 (≈ 2050 µM) | > 512 | 16 (≈ 63.9 µM) | > 512 | > 512 | > 512 |
| CC(N)C(=O)NC(C)(C)P(=O)(O)O (stereo unspecified) | 64 (≈ 305 µM) | – | > 512 | 256 (≈ 1220 µM) | 256 (≈ 1220 µM) | 8 (≈ 38.1 µM) | 282 (≈ 1340 µM) | 16 (≈ 76.1 µM) | 19 (≈ 90.4 µM) | 512 (≈ 2440 µM) | 5.6 (≈ 26.6 µM) | 48 (≈ 228 µM) |
| CC(N)C(=O)NC1(P(=O)(O)O)CCCCC1 (stereo unspecified) | > 512 | > 512 | > 512 | > 512 | > 512 | > 512 | > 512 | > 512 | > 512 | > 512 | > 512 | > 512 |
